From ChEMBL document CHEMBL4049394, “Desing and synthesis of potent anti-Trypanosoma cruzi agents new thiazoles derivatives which induce apoptotic parasite death” (Eur J Med Chem, 2017)

Key:
Trypanosoma cruzi [1] = assay: Antitrypanosomal activity against bloodstream trypomastigote stage of Trypanosoma cruzi Y infected in monkey LLC-MK2 cells measured after 24 hrs by neubauer chamber method; format: functional; settings: LLC-MK2, in Primates
How it was run: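 Y strain trypomastigotes taken from LLC-MK2 culture supernatant and held in RPMI-1640 with 10% FBS. Seeded at 4×10^5 cells/well and treated in triplicate for 24 h at 37 °C, 5% CO2. Motile parasites counted in a Neubauer chamber against untreated wells. IC50 by nonlinear regression from at least seven concentrations. Experiment repeated; SD < 10% of mean required.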

[2] = Selectivity index, ratio of highest non-cytotoxic concentration for mouse J774A.1 cells to CC50 for bloodstream trypomastigote stage of Trypanosoma cruzi Y infected in monkey LLC-MK2 cells; format: toxicity, cell-based; settings: read-out: Selectivity Index
How it was run: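 Selectivity index is the highest non-cytotoxic concentration in J774A.1 macrophages divided by the 50% value against Y strain trypomastigotes measured after 24 h.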

[3] = target: Cruzipain (Trypanosoma cruzi) (UniProt P25779); assay: Inhibition of Trypanosoma cruzi cruzain at 50 uM using Z-phe-Arg-aminomethylcoumarin as substrate pretreated for 10 mins measured for 5 mins by fluorometric method relative to control
Chain of Cruzipain (Trypanosoma cruzi) (P25779 123-467 limits assumed): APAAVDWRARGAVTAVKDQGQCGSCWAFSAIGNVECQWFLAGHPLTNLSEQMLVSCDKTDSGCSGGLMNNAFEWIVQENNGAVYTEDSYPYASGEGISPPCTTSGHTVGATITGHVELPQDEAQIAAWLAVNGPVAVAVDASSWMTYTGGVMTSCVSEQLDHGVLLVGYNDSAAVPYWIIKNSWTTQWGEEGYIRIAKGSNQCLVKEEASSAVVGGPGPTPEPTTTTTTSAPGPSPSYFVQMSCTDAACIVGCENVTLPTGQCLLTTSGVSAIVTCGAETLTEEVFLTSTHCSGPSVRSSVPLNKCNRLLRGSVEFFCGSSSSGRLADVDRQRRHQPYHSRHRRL
How it was run: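 Cruzain at 0.5 nM in 0.1 M sodium acetate pH 5.5 with 0.1 mM β-mercaptoethanol and 0.01% Triton X-100. Compound screened at 50 µM after a 10-min preincubation with enzyme, then 2.5 µM Z-FR-AMC added. AMC fluorescence (ex 340/em 440 nm) followed for 5 min. Activity taken from initial rates relative to a DMSO control. Two independent experiments, each in triplicate.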

Trypanosoma cruzi [4] = assay: Induction of apoptosis in bloodstream trypomastigote stage of Trypanosoma cruzi Y infected in monkey LLC-MK2 cells assessed as necrotic cells at 1.2 uM measured after 24 hrs by Annexin-V-FITC/propidium iodide staining based flow cytometric method (reference value: 0.014%); format: functional
Trypanosoma cruzi [5] = assay: Induction of apoptosis in bloodstream trypomastigote stage of Trypanosoma cruzi Y infected in monkey LLC-MK2 cells assessed as viable cells at 1.2 uM measured after 24 hrs by Annexin-V-FITC/propidium iodide staining based flow cytometric method (reference value: 99.4%); format: functional
Trypanosoma cruzi [6] = assay: Induction of apoptosis in bloodstream trypomastigote stage of Trypanosoma cruzi Y infected in monkey LLC-MK2 cells assessed as late apoptotic cells at 2.4 uM measured after 24 hrs by Annexin-V-FITC/propidium iodide staining based flow cytometric method (reference value: 0.27%); format: functional
Trypanosoma cruzi [7] = assay: Induction of apoptosis in bloodstream trypomastigote stage of Trypanosoma cruzi Y infected in monkey LLC-MK2 cells assessed as early apoptotic cells at 2.4 uM measured after 24 hrs by Annexin-V-FITC/propidium iodide staining based flow cytometric method (reference value: 0.31%); format: functional
[8] = Cytotoxicity against mouse J774A.1 cells after 24 to 72 hrs by MTT assay; format: cell-based, J774.A1; settings: read-out: MNCC
How it was run: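 J774A.1 macrophages in DMEM with 10% heat-inactivated FBS at 37 °C, 5% CO2. Seeded at 1×10^5 cells/well, 24 h preincubation, then compounds at 1–100 µg/mL for 72 h (table footnote: viability at 24 h). MTT 2 h, formazan dissolved in DMSO, absorbance read at 570 nm. Highest non-cytotoxic concentration reported.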

Trypanosoma cruzi [9] = assay: Induction of apoptosis in bloodstream trypomastigote stage of Trypanosoma cruzi Y infected in monkey LLC-MK2 cells assessed as necrotic cells at 2.4 uM measured after 24 hrs by Annexin-V-FITC/propidium iodide staining based flow cytometric method (reference value: 0.014%); format: functional
Trypanosoma cruzi [10] = assay: Induction of apoptosis in bloodstream trypomastigote stage of Trypanosoma cruzi Y infected in monkey LLC-MK2 cells assessed as late apoptotic cells at 1.2 uM measured after 24 hrs by Annexin-V-FITC/propidium iodide staining based flow cytometric method (reference value: 0.27%); format: functional
Trypanosoma cruzi [11] = assay: Potency index, ratio of benznidazole CC50 to compound CC50 for Trypanosoma cruzi Dm28c epimastigotes; format: functional
Trypanosoma cruzi [12] = assay: Potency index, ratio of benznidazole CC50 to compound CC50 for bloodstream trypomastigote stage of Trypanosoma cruzi Y infected in monkey LLC-MK2 cells; format: functional
Trypanosoma cruzi [13] = assay: Induction of apoptosis in bloodstream trypomastigote stage of Trypanosoma cruzi Y infected in monkey LLC-MK2 cells assessed as viable cells at 2.4 uM measured after 24 hrs by Annexin-V-FITC/propidium iodide staining based flow cytometric method (reference value: 99.4%); format: functional
Trypanosoma cruzi [14] = assay: Induction of apoptosis in bloodstream trypomastigote stage of Trypanosoma cruzi Y infected in monkey LLC-MK2 cells assessed as early apoptotic cells at 1.2 uM measured after 24 hrs by Annexin-V-FITC/propidium iodide staining based flow cytometric method (reference value: 0.31%); format: functional
Trypanosoma cruzi [15] = assay: Antitrypanosomal activity against Trypanosoma cruzi Dm28c epimastigotes measured after 4 to 5 days by neubauer chamber method; format: functional
How it was run: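 Dm28c epimastigotes in LIT with 10% FBS, 1% hemin and gentamycin at 27 °C. Seeded at 10^6 cells/well and treated in triplicate for 4 days (table footnote: 5 days). Parasites counted in a Neubauer chamber against untreated wells as 100%. IC50 by nonlinear regression from at least five concentrations. Experiment repeated; only values with SD < 10% of mean kept.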

Trypanosoma cruzi [16] = assay: Induction of apoptosis in bloodstream trypomastigote stage of Trypanosoma cruzi Y infected in monkey LLC-MK2 cells assessed as necrotic cells at 2.2 uM measured after 24 hrs by Annexin-V-FITC/propidium iodide staining based flow cytometric method (reference value: 0.014%); format: functional
Trypanosoma cruzi [17] = assay: Induction of apoptosis in bloodstream trypomastigote stage of Trypanosoma cruzi Y infected in monkey LLC-MK2 cells assessed as early apoptotic cells at 2.2 uM measured after 24 hrs by Annexin-V-FITC/propidium iodide staining based flow cytometric method (reference value: 0.31%); format: functional
Trypanosoma cruzi [18] = assay: Induction of apoptosis in bloodstream trypomastigote stage of Trypanosoma cruzi Y infected in monkey LLC-MK2 cells assessed as necrotic cells at 4.4 uM measured after 24 hrs by Annexin-V-FITC/propidium iodide staining based flow cytometric method (reference value: 0.014%); format: functional
Trypanosoma cruzi [19] = assay: Induction of apoptosis in bloodstream trypomastigote stage of Trypanosoma cruzi Y infected in monkey LLC-MK2 cells assessed as early apoptotic cells at 4.4 uM measured after 24 hrs by Annexin-V-FITC/propidium iodide staining based flow cytometric method (reference value: 0.31%); format: functional
Trypanosoma cruzi [20] = assay: Induction of apoptosis in bloodstream trypomastigote stage of Trypanosoma cruzi Y infected in monkey LLC-MK2 cells assessed as late apoptotic cells at 2.2 uM measured after 24 hrs by Annexin-V-FITC/propidium iodide staining based flow cytometric method (reference value: 0.27%); format: functional
Trypanosoma cruzi [21] = assay: Induction of apoptosis in bloodstream trypomastigote stage of Trypanosoma cruzi Y infected in monkey LLC-MK2 cells assessed as late apoptotic cells at 4.4 uM measured after 24 hrs by Annexin-V-FITC/propidium iodide staining based flow cytometric method (reference value: 0.27%); format: functional
Trypanosoma cruzi [22] = assay: Induction of apoptosis in bloodstream trypomastigote stage of Trypanosoma cruzi Y infected in monkey LLC-MK2 cells assessed as early apoptotic cells at 3.2 uM measured after 24 hrs by Annexin-V-FITC/propidium iodide staining based flow cytometric method (reference value: 0.31%); format: functional
Trypanosoma cruzi [23] = assay: Induction of apoptosis in bloodstream trypomastigote stage of Trypanosoma cruzi Y infected in monkey LLC-MK2 cells assessed as late apoptotic cells at 3.2 uM measured after 24 hrs by Annexin-V-FITC/propidium iodide staining based flow cytometric method (reference value: 0.27%); format: functional
Trypanosoma cruzi [24] = assay: Induction of apoptosis in bloodstream trypomastigote stage of Trypanosoma cruzi Y infected in monkey LLC-MK2 cells assessed as late apoptotic cells at 1.6 uM measured after 24 hrs by Annexin-V-FITC/propidium iodide staining based flow cytometric method (reference value: 0.27%); format: functional
Trypanosoma cruzi [25] = assay: Induction of apoptosis in bloodstream trypomastigote stage of Trypanosoma cruzi Y infected in monkey LLC-MK2 cells assessed as early apoptotic cells at 1.6 uM measured after 24 hrs by Annexin-V-FITC/propidium iodide staining based flow cytometric method (reference value: 0.31%); format: functional
Trypanosoma cruzi [26] = assay: Induction of apoptosis in bloodstream trypomastigote stage of Trypanosoma cruzi Y infected in monkey LLC-MK2 cells assessed as necrotic cells at 1.6 uM measured after 24 hrs by Annexin-V-FITC/propidium iodide staining based flow cytometric method (reference value: 0.014%); format: functional
Trypanosoma cruzi [27] = assay: Induction of apoptosis in bloodstream trypomastigote stage of Trypanosoma cruzi Y infected in monkey LLC-MK2 cells assessed as necrotic cells at 3.2 uM measured after 24 hrs by Annexin-V-FITC/propidium iodide staining based flow cytometric method (reference value: 0.014%); format: functional
Trypanosoma cruzi [28] = assay: Induction of apoptosis in bloodstream trypomastigote stage of Trypanosoma cruzi Y infected in monkey LLC-MK2 cells assessed as early apoptotic cells at 5 uM measured after 24 hrs by Annexin-V-FITC/propidium iodide staining based flow cytometric method (reference value: 0.31%); format: functional
Trypanosoma cruzi [29] = assay: Induction of apoptosis in bloodstream trypomastigote stage of Trypanosoma cruzi Y infected in monkey LLC-MK2 cells assessed as late apoptotic cells at 5 uM measured after 24 hrs by Annexin-V-FITC/propidium iodide staining based flow cytometric method (reference value: 0.27%); format: functional
Trypanosoma cruzi [30] = assay: Induction of apoptosis in bloodstream trypomastigote stage of Trypanosoma cruzi Y infected in monkey LLC-MK2 cells assessed as necrotic cells at 5 uM measured after 24 hrs by Annexin-V-FITC/propidium iodide staining based flow cytometric method (reference value: 0.014%); format: functional
Trypanosoma cruzi [31] = assay: Induction of apoptosis in bloodstream trypomastigote stage of Trypanosoma cruzi Y infected in monkey LLC-MK2 cells assessed as early apoptotic cells at 2.5 uM measured after 24 hrs by Annexin-V-FITC/propidium iodide staining based flow cytometric method (reference value: 0.31%); format: functional
Trypanosoma cruzi [32] = assay: Induction of apoptosis in bloodstream trypomastigote stage of Trypanosoma cruzi Y infected in monkey LLC-MK2 cells assessed as late apoptotic cells at 2.5 uM measured after 24 hrs by Annexin-V-FITC/propidium iodide staining based flow cytometric method (reference value: 0.27%); format: functional
Trypanosoma cruzi [33] = assay: Induction of apoptosis in bloodstream trypomastigote stage of Trypanosoma cruzi Y infected in monkey LLC-MK2 cells assessed as necrotic cells at 2.5 uM measured after 24 hrs by Annexin-V-FITC/propidium iodide staining based flow cytometric method (reference value: 0.014%); format: functional

SMILES: COc1ccc(-c2cs/c(=N\N=C(/C)c3ccccn3)n2-c2ccccc2)cc1
- CC50 (Trypanosoma cruzi [1]): 1200 nM
- selectivity ratio [2]: 397 to 398
- inhibition [3]: 48%
- Activity (Trypanosoma cruzi [4]): 2.99 - 3.53%
- Activity (Trypanosoma cruzi [5]): 53.8%
- Activity (Trypanosoma cruzi [6]): 3.67 - 4.5%
- Activity (Trypanosoma cruzi [7]): 36.4 - 38.9%
- MNTC [8]: 477 µM
- Activity (Trypanosoma cruzi [9]): 2.3 - 3.48%
- Activity (Trypanosoma cruzi [10]): 3.61 - 4.8%
- Ratio (Trypanosoma cruzi [11]): 10
- Ratio (Trypanosoma cruzi [12]): 4 - 5
- Activity (Trypanosoma cruzi [13]): 55.2%
- Activity (Trypanosoma cruzi [14]): 38.6 - 39.6%
- CC50 (Trypanosoma cruzi [15]): 5000 nM

SMILES: C/C(=N\N=c1/scc(-c2ccc(Br)cc2)n1C)c1ccccn1
- CC50 (Trypanosoma cruzi [1]): 2200 nM
- selectivity ratio [2]: 15
- Activity (Trypanosoma cruzi [16]): 3%
- Activity (Trypanosoma cruzi [17]): 38%
- Activity (Trypanosoma cruzi [18]): 3.15%
- Activity (Trypanosoma cruzi [19]): 35%
- MNTC [8]: 33 µM
- Activity (Trypanosoma cruzi [20]): 4%
- Ratio (Trypanosoma cruzi [11]): 15
- Activity (Trypanosoma cruzi [21]): 4.7%
- CC50 (Trypanosoma cruzi [15]): 3200 nM

SMILES: C/C(=N\N=c1/scc(-c2ccc(Cl)cc2Cl)n1-c1ccccc1)c1ccccn1
- CC50 (Trypanosoma cruzi [1]): 1600 nM
- selectivity ratio [2]: 50 to 51
- Activity (Trypanosoma cruzi [22]): 39.4%
- Activity (Trypanosoma cruzi [23]): 4.3%
- Activity (Trypanosoma cruzi [24]): 4%
- Activity (Trypanosoma cruzi [25]): 39.5%
- MNTC [8]: 81 µM
- Activity (Trypanosoma cruzi [26]): 2.9%
- Ratio (Trypanosoma cruzi [11]): 18
- Ratio (Trypanosoma cruzi [12]): 4 - 5
- Activity (Trypanosoma cruzi [27]): 3.2%
- CC50 (Trypanosoma cruzi [15]): 2700 nM

SMILES: C/C(=N\NC(=S)Nc1ccccc1)c1ccccn1
- CC50 (Trypanosoma cruzi [1]): 2500 nM
- selectivity ratio [2]: 8.4
- Activity (Trypanosoma cruzi [28]): 36%
- Activity (Trypanosoma cruzi [29]): 4.8%
- Activity (Trypanosoma cruzi [30]): 3.55%
- Activity (Trypanosoma cruzi [31]): 36.8%
- MNTC [8]: 21 µM
- Activity (Trypanosoma cruzi [32]): 5.4%
- Activity (Trypanosoma cruzi [33]): 3.6%
- CC50 (Trypanosoma cruzi [15]): 15400 nM
